Measured values from ChEMBL document CHEMBL1143811, “Bis-acridines as lead antiparasitic agents: structure-activity analysis of a discrete compound library in vitro” (Antimicrob Agents Chemother, 2007).
pEC50: −log10 of the molar value. Values after ≈ are worked out from the molar mass of the structure shown. Active and inactive are the calls of the source. The rule behind the calls is not given here.

What was measured:
[1] = tested on: Plasmodium falciparum; assay: Antimicrobial activity against chloroquine-resistant Plasmodium falciparum W2 after 72 hrs; type: functional, organism-based; conditions: W2, 72 h
[2] = tested on: Plasmodium falciparum; assay: Antimicrobial activity against chloroquine-sensitive Plasmodium falciparum 3D7 after 72 hrs; type: functional, organism-based; conditions: 3D7, 72 h
[3] = Cytotoxicity against BALB/c mouse peritoneal macrophages at 10 uM after 48 hrs hrs; type: cell-based; conditions: macrophage
[4] = tested on: Entamoeba histolytica; assay: Antimicrobial activity against Entamoeba histolytica HM1 IMSS trophozoites after 48 hrs; type: functional, organism-based; conditions: 60 h, in the assay text read “60 hrs” for “48 hrs”
Procedure, shortened: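 Trophozoites were grown axenically in TYI-S-33 with 10% bovine adult serum and seeded at ~10^4 cells/well. Compound (range up to 10 µM) was added to 48-h log-phase cultures, then incubated 60 h at 37°C under anaerobic conditions. Viability was read by CellTiter-Glo luminescence. EC50 came from quadruplicate wells in two independent experiments.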

[5] = tested on: Leishmania donovani; assay: Antileishmanial activity against Leishmania donovani MHOM/SD/00/1S-2D promastigotes assessed as parasite death at 10 uM after 72 hrs; type: functional
Procedure, shortened: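 Promastigotes seeded at 1.5 x 10^5 cells/ml in medium 199 with 10% heat-inactivated FBS. Compound added at a final 10 µM, in triplicate, in sealed flasks at 27°C for up to 7 days. Aliquots taken daily and viability read by CellTiter-Glo luminescence. Result given as percent reduction in viability relative to DMSO-treated cultures. Controls were K11777 or amphotericin B at 10 µM.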

[6] = Selectivity index, ratio of MIC for HL60 cells to MIC for Trypanosoma brucei brucei clone 427-221a; type: functional, HL-60
Procedure, shortened: (§1)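 Bloodstream-form T. b. brucei in Baltz medium (~10^4/ml) and HL-60 cells in RPMI 1640 (~10^5/ml), both with 16.7% FBS, were exposed 48 h at 37°C in 5% CO2 to compound up to 10 µM in 1% final DMSO. Live cells were hemocytometer-counted, by motility (trypanosomes) or trypan blue exclusion (HL-60). EC50 was taken by regression versus DMSO cultures from three experiments. MIC was the lowest fully lethal concentration, judged microscopically.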

[7] = tested on: Trypanosoma brucei brucei; assay: Antimicrobial activity against Trypanosoma brucei brucei clone 427-221a after 48 hrs; type: functional, organism-based; procedure, shortened: as §1
[8] = Selectivity index, ratio of EC50 for HL60 cells to EC50 for Trypanosoma brucei brucei clone 427-221a; type: functional, HL-60; procedure, shortened: as §1
[9] = tested on: Trichomonas vaginalis; assay: Antimicrobial activity against Trichomonas vaginalis G3 assessed as parasite death at 10 uM after 24 hrs; type: functional
Procedure, shortened: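 G3 strain grown in Diamond's medium at 37°C. Assay culture set up as 0.5 ml dense culture diluted into 5.0 ml complete medium. Compound at a final 10 µM for 24 h at 37°C. Motile cells counted by hemocytometer. Result is percent dead parasites relative to DMSO-treated cultures, from five separate experiments. Controls were untreated, DMSO and metronidazole.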

[10] = (§2) Cytotoxicity against human HL60 cells; type: cell-based, HL-60; conditions: human, HL-60 cells; read-out: MIC; procedure, shortened: as §1
[11] = tested on: HL-60; assay: as §2; type: cell-based; conditions: Homo sapiens, HL-60; procedure, shortened: as §1
[12] = tested on: Leishmania major; assay: Antileishmanial activity against Leishmania major MHOM/IL/81/FE/BNI amastigotes after 48 hrs at 1 uM; type: functional, organism-based
Procedure, shortened: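 Peritoneal macrophages from BALB/c mice (6-8 wk) adhered 2 h at 37°C, infected 24 h with stationary-phase L. major promastigotes at 10:1 parasite:macrophage, washed, then exposed 48 h to compound at 0.0001 to 10 µM. Intracellular amastigotes stained with acridine orange/ethidium bromide and counted by fluorescence microscopy; percent amastigotes cleared versus DMSO-treated cultures; three repeats.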

[13] = tested on: Trypanosoma brucei brucei; assay: Antimicrobial activity against Trypanosoma brucei brucei clone 427-221a at 1.56 uM; type: functional
[14] = tested on: Plasmodium falciparum; assay: Antimalarial activity against chloroquine-resistant Plasmodium falciparum FcB1R after 72 hrs; type: functional, organism-based
[15] = tested on: MRC5; assay: Toxicity against human MRC5 cells at 3.13 uM; type: cell-based; conditions: mrc5, 3.13 µM
[16] = tested on: Schistosoma mansoni; assay: Antimicrobial activity against Schistosoma mansoni assessed as worm vitality at 6 uM after 4 hrs; type: functional, organism-based
Procedure, shortened: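 20-day-old worms were obtained by perfusion of BALB/c mice infected with 200 cercariae. About 20 worms/well were kept in Basch 169 with 10% bovine calf serum, preincubated 24 h at 37°C in 5% CO2, then exposed to 1, 3 or 6 µM. Vitality (feeding, flexing, gut peristalsis; death = nonmotile, shrunken, dark) was scored at 4 and 18 h in two experiments.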

CCCN(CCCCNc1c2ccc(Cl)cc2nc2ccc(OC)cc12)CCCNc1c2ccc(Cl)cc2nc2ccc(OC)cc12
pEC50 [1]: 6.50 | pEC50 [2]: 6.92 | Activity [3]: Toxic | pEC50 [4]: 5.30 | Activity [5]: 99% | Ratio [6]: 10 | pEC50 [7]: 8.85 | MIC [7]: 1 µM (≈ 0.671 µg/mL) | Ratio EC50 [8]: 348 | Activity [9]: 90% | MCC [10]: 10 µM | pEC50 [11]: 6.31 | Activity [12]: inactive

COc1ccc2nc3cc(Cl)ccc3c(NCCCCN(CCCNc3c4ccc(Cl)cc4nc4ccc(OC)cc34)C(=O)CNC(=O)[C@H](C)NC(=O)OC(C)(C)C)c2c1
pEC50 [1]: 6.47 | pEC50 [2]: 6.50 | Activity [3]: Toxic | pEC50 [4]: 5.30 | Activity [5]: 37% | Ratio [6]: 10 | pEC50 [7]: 8.62 | MIC [7]: 1 µM (≈ 0.857 µg/mL) | Ratio EC50 [8]: 111 | Activity [9]: 53% | MCC [10]: 10 µM | pEC50 [11]: 6.57 | Activity [12]: inactive

COc1ccc2nc3cc(Cl)ccc3c(NCCCCN(CCCNc3c4ccc(Cl)cc4nc4ccc(OC)cc34)C(=O)[C@H](C)NC(=O)OC(C)(C)C)c2c1
pEC50 [1]: 6.20 | pEC50 [2]: 6.22 | Activity [3]: Toxic | Activity [13]: 100% | pEC50 [4]: 5.30 | Activity [5]: 49% | pEC50 [14]: 6.48 | Ratio [6]: 10 | Activity [15]: 0% | pEC50 [7]: 8.46 | MIC [7]: 1 µM (≈ 0.8 µg/mL) | Ratio EC50 [8]: 469 | Activity [9]: 95% | MCC [10]: 10 µM | pEC50 [11]: 5.78 | Activity [12]: inactive

COc1ccc2nc3cc(Cl)ccc3c(NCCCCNCCCNc3c4ccc(Cl)cc4nc4ccc(OC)nc34)c2n1
pEC50 [1]: 7.47 | pEC50 [2]: 7.54 | Activity [3]: Toxic | pEC50 [4]: 6.30 | Activity [16]: Active | Activity [5]: 99% | Ratio [6]: 70 | pEC50 [7]: 8.85 | MIC [7]: 0.1 µM (≈ 0.0631 µg/mL) | Ratio EC50 [8]: 86 | Activity [9]: 85% | MCC [10]: 7 µM | pEC50 [11]: 6.92 | Activity [12]: inactive

COc1ccc2nc3cc(Cl)ccc3c(NCCCCCCCCNc3c4ccc(Cl)cc4nc4ccc(OC)cc34)c2c1
pEC50 [1]: 6.91 | pEC50 [2]: 6.94 | Activity [3]: Toxic | Activity [13]: 100% | pEC50 [4]: 6.30 | Activity [5]: 99% | pEC50 [14]: 7.72 | Ratio [6]: 10 | Activity [15]: 20% | pEC50 [7]: 8.07 | MIC [7]: 1 µM (≈ 0.628 µg/mL) | Ratio EC50 [8]: 191 | Activity [9]: 100% | MCC [10]: 10 µM | pEC50 [11]: 5.78 | Activity [12]: inactive

COc1ccc2nc3cc(Cl)ccc3c(NCCCN3CCN(CCCNc4c5ccc(Cl)cc5nc5ccc(OC)cc45)CC3)c2c1
pEC50 [1]: 6.95 | pEC50 [2]: 7.19 | Activity [3]: Toxic | Activity [13]: 60% | pEC50 [4]: 5.30 | Activity [5]: 46% | pEC50 [14]: 7.77 | Ratio [6]: 100 | Activity [15]: 0% | pEC50 [7]: 8.74 | MIC [7]: 0.1 µM (≈ 0.0684 µg/mL) | Ratio EC50 [8]: 836 | Activity [9]: 10% | MCC [10]: 10 µM | pEC50 [11]: 5.83 | Activity [12]: inactive

C[C@@H]1[C@H](O)[C@@H](C)/C=C/C=C/C=C/C=C/C=C/C=C/C=C/[C@H](O[C@@H]2O[C@H](C)[C@@H](O)[C@H](N)[C@@H]2O)C[C@@H]2O[C@](O)(C[C@@H](O)C[C@@H](O)[C@H](O)CC[C@@H](O)C[C@@H](O)CC(=O)O[C@H]1C)C[C@H](O)[C@H]2C(=O)O [AMPHOTERICIN B]
Activity [5]: 100%

CCN(CC)CCCC(C)Nc1c2ccc(Cl)cc2nc2ccc(OC)cc12 (stereo not given) [QUINACRINE]
pEC50 [1]: 7.48 | pEC50 [2]: 7.96

COc1ccc2nc3cc(Cl)ccc3c(NCCCCCCCCNc3c4ccc(Cl)cc4nc4ccc(OC)nc34)c2n1
pEC50 [1]: 7.16 | pEC50 [2]: 7.21 | Activity [3]: Toxic | pEC50 [4]: 5.30 | Activity [5]: 42% | Ratio [6]: >10 | pEC50 [7]: 7.51 | MIC [7]: 1 µM (≈ 0.63 µg/mL) | Ratio EC50 [8]: 859 | Activity [9]: 59% | MCC [10]: > 10 µM | pEC50 [11]: 4.58 | Activity [12]: inactive

CCN(CC)CCCC(C)Nc1ccnc2cc(Cl)ccc12 (stereo not given) [CHLOROQUINE]
pEC50 [1]: 6.53 | pEC50 [2]: 8.00

O=C(C1CCCCC1)N1CC(=O)N2CCc3ccccc3C2C1 (stereo not given)
Activity [16]: Active

Nc1nc(N)nc(Nc2ccc([As]3SCC(CO)S3)cc2)n1 (stereo not given) [MELARSOPROL]
Ratio [6]: >1000 | pEC50 [7]: 7.80 | MIC [7]: 0.1 µM | Ratio EC50 [8]: 267 | MCC [10]: 100 µM | pEC50 [11]: 5.37

COc1ccc2nc3cc(Cl)ccc3c(NCCCCCCCCCCNc3c4ccc(Cl)cc4nc4ccc(OC)cc34)c2c1
pEC50 [1]: 6.94 | pEC50 [2]: 7.02 | Activity [3]: Toxic | Activity [13]: 100% | pEC50 [4]: 6.30 | Activity [5]: 96% | pEC50 [14]: 7.24 | Ratio [6]: 10 | Activity [15]: 0% | pEC50 [7]: 7.60 | MIC [7]: 1 µM (≈ 0.656 µg/mL) | Ratio EC50 [8]: 125 | Activity [9]: 100% | MCC [10]: 10 µM | pEC50 [11]: 5.50 | Activity [12]: inactive

COc1ccc2nc3cc(Cl)ccc3c(NCCNCCNc3c4ccc(Cl)cc4nc4ccc(OC)cc34)c2c1
pEC50 [1]: 6.10 | pEC50 [2]: 6.21 | Activity [3]: Toxic | Activity [13]: 100% | pEC50 [4]: 5.30 | Activity [5]: 47% | pEC50 [14]: 7.20 | Ratio [6]: >1 | Activity [15]: 100% | pEC50 [7]: 6.66 | MIC [7]: 10 µM (≈ 5.87 µg/mL) | Ratio EC50 [8]: 43 | Activity [9]: 0% | MCC [10]: > 10 µM | pEC50 [11]: 5.02 | Activity [12]: inactive
